Laboratory results from ChEMBL document CHEMBL3861979, “Polyprenylated Benzoylphloroglucinols with DNA Polymerase Inhibitory Activity from the Fruits of Garcinia schomburgkiana” (J Nat Prod, 2016).
pIC50: −log10 of the molar value.

How the values were obtained:
DNA polymerase lambda = molecular target: T1, DNA polymerase lambda (Homo sapiens, UniProt Q9UGP5); assay: Inhibition of recombinant human His-tagged DNA polymerase lambda assessed as reduction in [3H]dTTP incorporation using poly(dA)/oligo(dT)18 as template/primer preincubated for 10 mins followed by template/primer addition measured after 60 mins
T1 sequence (Q9UGP5 whole entry): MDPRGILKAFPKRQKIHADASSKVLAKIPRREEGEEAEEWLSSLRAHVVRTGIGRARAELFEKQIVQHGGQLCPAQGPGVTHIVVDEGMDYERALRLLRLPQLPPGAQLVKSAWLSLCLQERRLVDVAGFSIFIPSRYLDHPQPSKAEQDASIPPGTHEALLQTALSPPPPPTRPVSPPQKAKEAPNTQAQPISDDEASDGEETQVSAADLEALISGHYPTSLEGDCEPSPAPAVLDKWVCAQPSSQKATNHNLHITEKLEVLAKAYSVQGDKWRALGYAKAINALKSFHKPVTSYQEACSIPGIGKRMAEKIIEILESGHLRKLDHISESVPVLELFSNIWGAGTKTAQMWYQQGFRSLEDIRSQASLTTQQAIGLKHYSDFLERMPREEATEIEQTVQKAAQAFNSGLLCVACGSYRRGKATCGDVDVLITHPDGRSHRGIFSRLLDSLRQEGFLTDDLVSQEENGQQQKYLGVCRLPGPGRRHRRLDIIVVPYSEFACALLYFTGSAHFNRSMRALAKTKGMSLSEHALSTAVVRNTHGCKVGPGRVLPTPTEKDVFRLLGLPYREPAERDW
In short: (§1)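 IC50 values are given as mean ± SD from three independent experiments.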

[1] = Cytotoxicity against human HeLa cells assessed as reduction in cell viability after 24 hrs by MTT assay; format: functional; conditions: read-out: LD50 (the source's name)
In short: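 HeLa human cervical cancer cultured cells. Potency is expressed as median lethal dose (LD50). Values are mean ± SD of five independent experiments.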

[2] = Inhibition of calf thymus DNA polymerase alpha assessed as reduction in [3H]dTTP incorporation using poly(dA)/oligo(dT)18 as template/primer preincubated for 10 mins followed by template/primer addition measured after 60 mins; design: species or system Bos taurus; in short: as §1

Compound | pIC50 (DNA polymerase lambda) | CC50 [1] [µM] | pIC50 [2]
CC(C)=CCC[C@@]1(C)[C@H](C/C=C(\C)C/C=C/C(C)(C)O)C[C@]2(CC=C(C)C)C(=O)[C@@]1(CC=C(C)C)C(=O)C(C(=O)c1ccc(O)c(O)c1)=C2O | 5.25 | 73.4 | 5.06
CC(C)=CCC/C(C)=C/C[C@@H]1C[C@]2(CC=C(C)C)C(=O)[C@@]3(CC=C(C)C)C(O[C@@H](C(C)(C)O)CC[C@@]13C)C(C(=O)c1ccc(O)c(O)c1)=C2O (some centres undefined) | 5.16 | 5.9 | 5.27
CC(C)=CCC/C(C)=C/CC1(CC=C(C)C)C(O)=C(C(=O)c2ccc(O)c(O)c2)C(=O)C2=C1OC(C)(C)C=C2 (centres undefined) | 5.21 | 50.8 | 5.10
C=C(C)[C@@H](O)CC/C(C)=C/C[C@@H]1C[C@]2(CC=C(C)C)C(=O)[C@@](CC=C(C)C)(C(=O)C(C(=O)c3ccc(O)c(O)c3)=C2O)[C@@]1(C)CCC=C(C)C | 5.24 | 9.9 | 5.19
CC(C)=CC[C@@H]1C[C@]2(CC=C(C)C)C(=O)[C@@]3(CC=C(C)C)C(O[C@@H](C(C)(C)O)CC[C@@]13C)C(C(=O)c1ccc(O)c(O)c1)=C2O (some centres undefined) | 5.13 | 6.5 | 5.25
C=C(C)C(O)C[C@@H]1C[C@]2(CC=C(C)C)C(=O)[C@@](CC=C(C)C)(C(=O)C(C(=O)c3ccc(O)c(O)c3)=C2O)[C@@]1(C)CCC=C(C)C (some centres undefined) | 5.06 | 66.5 | 5.07
CC(C)=CCC[C@@]1(C)[C@H](CC=C(C)C)C[C@]2(CC=C(C)C)C(=O)[C@@]1(CC=C(C)C)C(=O)C(C(=O)c1cccc(O)c1)=C2O | 5.24 | 10.2 | 5.19
C=C(C)[C@H](O)CC/C(C)=C/C[C@@H]1C[C@]2(CC=C(C)C)C(=O)[C@@](CC=C(C)C)(C(=O)C(C(=O)c3ccc(O)c(O)c3)=C2O)[C@@]1(C)CCC=C(C)C | 5.30 | 9.8 | 5.20
Cc1cn([C@H]2CC[C@@H](COP(=O)(O)OP(=O)(O)OP(=O)(O)O)O2)c(=O)[nH]c1=O | 4.54 | > 200 | < 3.70
C[C@@]1(CO)[C@H](O)CC[C@@]2(C)[C@H]1CC[C@H]1C[C@@H]3C[C@@]12CC[C@]3(O)CO [APHIDICOLIN] | < 3.70 | 22 | 4.71
CC(C)=CCC[C@@]1(C)[C@H](CC=C(C)C)C[C@]2(CC=C(C)C)C(=O)[C@@]1(CC=C(C)C)C(=O)C(C(=O)c1ccc(O)c(O)c1)=C2O [GUTTIFERONE K] | 5.27 |  | 
CC(C)=CCC/C(C)=C/C[C@@H]1C[C@]2(CC=C(C)C)C(=O)[C@@](CC=C(C)C)(C(=O)C(C(=O)c3ccc(O)c(O)c3)=C2O)[C@@]1(C)CCC=C(C)C [OBLONGIFOLIN C] | 5.28 | 7.3 | 5.24
